According to ChEMBL document CHEMBL1122111, “Allergenic alpha-methylene-gamma-butyrolactones. Stereospecific syntheses of (+)- and (-)-gamma-methyl-alpha-methylene-gamma-butyrolactones. A study of the specificity of (+) and (-) enantiomers in inducing allergic contact dermatitis” (1982):
Values joined by “and” are separate entries in the source; they are usually repeats but may differ in a detail not shown here. Equal values may be shown once.

Experiments:
Type in all cases: functional
[1] = species on record: Cavia porcellus; test: Tested for effect on guinea pigs sensitized with (R)-5-Methyl-3-methylene -dihydro -furan-2-one, Number of sensitive animals out of 8 tested
Outline: (§1)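 Female albino Hartley guinea pigs (250–300 g) received three 0.1-mL intradermal nuchal injections on alternate days of a 1:1 FCA/saline emulsion with 5% (+)-enantiomer. After 2 weeks rest, 0.25 mL of 1% or 2% methylene chloride solution was deposited on a 2-cm2 circle and read every 24 h. Erythema/swelling was scored 0–3; av = summed intensities divided by animal number.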

[2] = species on record: Cavia porcellus; test: Tested for effect on guinea pigs sensitized with (S)5-Methyl-3-methylene-dihydro- furan-2-one; Number of sensitive animals out of 8 tested
Outline: (§2)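 Sensitization: female albino Hartley guinea pigs (250–300 g) were given three alternate-day 0.1-mL intradermal nuchal injections of 1:1 FCA/saline emulsion containing 5% (−)-enantiomer. Challenge after 2 weeks rest used 0.25 mL of 1% or 2% methylene chloride solution on a 2-cm2 area, read every 24 h. The scale was 0 (none) to 3 (erythema/swelling beyond area); av = summed scores/animals.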

[3] = species on record: Cavia porcellus; test: Tested for effect on guinea pigs sensitized with (+/-)-5-Methyl-3-methylene-dihydro-furan-2-one, Number of sensitive animals out of 8 tested
Outline: (§3)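 Female albino Hartley guinea pigs (250–300 g), sensitized by three intradermal nuchal injections of 0.1 mL on alternate days. The emulsion was 1:1 FCA/saline with 10% racemate (5% of each antipode). After 2 weeks rest, 0.25 mL of 1% or 2% methylene chloride solution was applied to a 2-cm2 area. Reactions were scored 0–3 every 24 h; av = summed scores/animals.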

[4] = species on record: Cavia porcellus; test: Tested for effect on guinea pigs sensitized with (R)-5-Methyl-3-methylene -dihydro -furan-2-one,av is calculated by adding the test intensity and divided by the number of animals; outline: as §1
[5] = species on record: Cavia porcellus; test: Tested for effect on guinea pigs sensitized with (S)5-Methyl-3-methylene-dihydro- furan-2-one,av is calculated by adding the test intensity and divided by the number of animals; outline: as §2
[6] = species on record: Cavia porcellus; test: Tested for effect on guinea pigs sensitized with (+/-)-5-Methyl-3-methylene-dihydro-furan-2-one, av is calculated by adding the test intensity and divided by the number of animals; outline: as §3
[7] = species on record: Cavia porcellus; test: Tested for effect on guinea pigs sensitized with (R)-5-Methyl-3-methylene -dihydro -furan-2-one, number of animals showing erythema and swelling of the test area; outline: as §1
[8] = species on record: Cavia porcellus; test: Tested for effect on guinea pigs sensitized with (R)-5-Methyl-3-methylene -dihydro -furan-2-one,number of animals showing erythema covering the part of the test area; outline: as §1
[9] = species on record: Cavia porcellus; test: Tested for effect on guinea pigs sensitized with (R)-5-Methyl-3-methylene -dihydro -furan-2-one,number of animals showing erythema covering the whole test area; outline: as §1
[10] = species on record: Cavia porcellus; test: Tested for effect on guinea pigs sensitized with (R)-5-Methyl-3-methylene -dihydro -furan-2-one,number of animals showing no reaction; outline: as §1
[11] = species on record: Cavia porcellus; test: Tested for effect on guinea pigs sensitized with (S)5-Methyl-3-methylene-dihydro- furan-2-one number of animals showing erythema and swelling of the test area.; outline: as §2
[12] = species on record: Cavia porcellus; test: Tested for effect on guinea pigs sensitized with (S)5-Methyl-3-methylene-dihydro- furan-2-one number of animals showing erythema covering the part of the test area; outline: as §2
[13] = species on record: Cavia porcellus; test: Tested for effect on guinea pigs sensitized with (S)5-Methyl-3-methylene-dihydro- furan-2-onenumber of animals showing erythema covering the whole test area; outline: as §2
[14] = species on record: Cavia porcellus; test: Tested for effect on guinea pigs sensitized with (+/-)-5-Methyl-3-methylene-dihydro-furan-2-one number of animals showing erythema and swelling of the test area; outline: as §3
[15] = species on record: Cavia porcellus; test: Tested for effect on guinea pigs sensitized with (+/-)-5-Methyl-3-methylene-dihydro-furan-2-one,number of animals showing erythema covering the part of the test area; outline: as §3
[16] = species on record: Cavia porcellus; test: Tested for effect on guinea pigs sensitized with (+/-)-5-Methyl-3-methylene-dihydro-furan-2-one,number of animals showing erythema covering the whole test area; outline: as §3
[17] = species on record: Cavia porcellus; test: Tested for effect on guinea pigs sensitized with (+/-)-5-Methyl-3-methylene-dihydro-furan-2-one,number of animals showing no reaction; outline: as §3
[18] = species on record: Cavia porcellus; test: Tested for effect on guinea pigs sensitized with (S)5-Methyl-3-methylene-dihydro- furan-2-one number of animals showing no reaction; outline: as §2
[19] = species on record: Cavia porcellus; test: Tested for its effect on guinea pigs sensitized with (R)-5-Methyl-3-methylene -dihydro -furan-2-one, Number of sensitive animals out of 8 tested; outline: as §1
[20] = species on record: Cavia porcellus; test: Tested for its effect on guinea pigs sensitized with (S)5-Methyl-3-methylene-dihydro- furan-2-one; Number of sensitive animals out of 8 tested
Outline: (§4)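 Albino female Hartley guinea pigs (250-300 g) got three 0.1 mL intradermal nuchal injections on alternate days of 1:1 FCA-saline emulsion with 5% enantiomer. After 2 weeks rest, 0.25 mL of 1% (enantiomers) or 1% or 2% (racemate) in methylene chloride was applied to a 2-cm2 area. Erythema/swelling scored 0-3 every 24 h; average = summed scores/animals.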

[21] = species on record: Cavia porcellus; test: Tested for its effect on guinea pigs sensitized with (R)-5-Methyl-3-methylene -dihydro -furan-2-one,av is calculated by adding the test intensity and divided by the number of animals; outline: as §1
[22] = species on record: Cavia porcellus; test: Tested for its effect on guinea pigs sensitized with (+/-)-5-Methyl-3-methylene-dihydro-furan-2-one, Number of sensitive animals out of 8 tested; outline: as §3
[23] = species on record: Cavia porcellus; test: Tested for its effect on guinea pigs sensitized with (S)5-Methyl-3-methylene-dihydro- furan-2-one,av is calculated by adding the test intensity and divided by the number of animals; outline: as §4
[24] = species on record: Cavia porcellus; test: Tested for its effect on guinea pigs sensitized with (+/-)-5-Methyl-3-methylene-dihydro-furan-2-one, av is calculated by adding the test intensity and divided by the number of animals; outline: as §3
[25] = species on record: Cavia porcellus; test: Tested for its effect on guinea pigs sensitized with (+/-)-5-Methyl-3-methylene-dihydro-furan-2-one,number of animals showing no reaction; outline: as §3
[26] = species on record: Cavia porcellus; test: Tested for its effect on guinea pigs sensitized with (R)-5-Methyl-3-methylene -dihydro -furan-2-one, number of animals showing erythema and swelling of the test area; outline: as §1
[27] = species on record: Cavia porcellus; test: Tested for its effect on guinea pigs sensitized with (R)-5-Methyl-3-methylene -dihydro -furan-2-one,number of animals showing erythema covering the part of the test area; outline: as §4
[28] = species on record: Cavia porcellus; test: Tested for its effect on guinea pigs sensitized with (R)-5-Methyl-3-methylene -dihydro -furan-2-one,number of animals showing erythema covering the whole test area; outline: as §4
[29] = species on record: Cavia porcellus; test: Tested for its effect on guinea pigs sensitized with (R)-5-Methyl-3-methylene -dihydro -furan-2-one,number of animals showing no reaction; outline: as §4
[30] = species on record: Cavia porcellus; test: Tested for its effect on guinea pigs sensitized with (S)5-Methyl-3-methylene-dihydro- furan-2-one number of animals showing erythema and swelling of the test area.; outline: as §4
[31] = species on record: Cavia porcellus; test: Tested for its effect on guinea pigs sensitized with (S)5-Methyl-3-methylene-dihydro- furan-2-one number of animals showing erythema covering the part of the test area; outline: as §4
[32] = species on record: Cavia porcellus; test: Tested for its effect on guinea pigs sensitized with (S)5-Methyl-3-methylene-dihydro- furan-2-one number of animals showing no reaction; outline: as §4
[33] = species on record: Cavia porcellus; test: Tested for its effect on guinea pigs sensitized with (S)5-Methyl-3-methylene-dihydro- furan-2-onenumber of animals showing erythema covering the whole test area; outline: as §4
[34] = species on record: Cavia porcellus; test: Tested for its effect on guinea pigs sensitized with (+/-)-5-Methyl-3-methylene-dihydro-furan-2-one number of animals showing erythema and swelling of the test area; outline: as §3
[35] = species on record: Cavia porcellus; test: Tested for its effect on guinea pigs sensitized with (+/-)-5-Methyl-3-methylene-dihydro-furan-2-one,number of animals showing erythema covering the part of the test area; outline: as §3
[36] = species on record: Cavia porcellus; test: Tested for its effect on guinea pigs sensitized with (+/-)-5-Methyl-3-methylene-dihydro-furan-2-one,number of animals showing erythema covering the whole test area; outline: as §3
[37] = species on record: Cavia porcellus; test: Tested for effect on guinea pigs sensitized with (+/-)-5-Methyl-3- methylene-dihydro-furan-2-one; Number of sensitive animals out of 8 tested; outline: as §3
[38] = species on record: Cavia porcellus; test: Tested for effect on guinea pigs sensitized with (R)5-Methyl-3- methylene-dihydro-furan-2-one; Number of sensitive animals out of 8 tested; outline: as §1
[39] = species on record: Cavia porcellus; test: Tested for effect on guinea pigs sensitized with (R)-5-Methyl-3-methylene-dihydro-furan-2-one; Number of sensitive animals out of 8 tested; outline: as §1
[40] = species on record: Cavia porcellus; test: Tested for effect on guinea pigs sensitized with (S)5-Methyl-3- methylene-dihydro-furan-2-one; Number of sensitive animals out of 8 tested; outline: as §2
[41] = species on record: Cavia porcellus; test: Tested for effect on guinea pigs sensitized with (+/-)-5-Methyl-3- methylene-dihydro-furan-2-one and av is calculated by adding the test intensity and divided by the number of animals; outline: as §3
[42] = species on record: Cavia porcellus; test: Tested for effect on guinea pigs sensitized with (R)5-Methyl-3- methylene-dihydro-furan-2-one and av is calculated by adding the test intensity and divided by the number of animals; outline: as §1
[43] = species on record: Cavia porcellus; test: Tested for effect on guinea pigs sensitized with (S)5-Methyl-3- methylene-dihydro-furan-2-one and av is calculated by adding the test intensity and divided by the number of animals; outline: as §2
[44] = species on record: Cavia porcellus; test: Tested for effect on guinea pigs sensitized with (+/-)-5-Methyl-3- methylene-dihydro-furan-2-one; Number of sensitive animals; outline: as §3
[45] = species on record: Cavia porcellus; test: Tested for effect on guinea pigs sensitized with (R)5-Methyl-3- methylene-dihydro-furan-2-one and number of animals showing erythema covering the part of the test area; outline: as §1
[46] = species on record: Cavia porcellus; test: Tested for effect on guinea pigs sensitized with (R)5-Methyl-3- methylene-dihydro-furan-2-one and number of animals showing erythema covering the whole test area; outline: as §1
[47] = species on record: Cavia porcellus; test: Tested for effect on guinea pigs sensitized with (+/-)-5-Methyl-3- methylene-dihydro-furan-2-one and number of animals showing erythema and swelling of the test area; outline: as §3
[48] = species on record: Cavia porcellus; test: Tested for effect on guinea pigs sensitized with (+/-)-5-Methyl-3- methylene-dihydro-furan-2-one and number of animals showing erythema covering the part of the test area; outline: as §3
[49] = species on record: Cavia porcellus; test: Tested for effect on guinea pigs sensitized with (+/-)-5-Methyl-3- methylene-dihydro-furan-2-one and number of animals showing erythema covering the whole test area; outline: as §3
[50] = species on record: Cavia porcellus; test: Tested for effect on guinea pigs sensitized with (+/-)-5-Methyl-3- methylene-dihydro-furan-2-one and number of animals showing no reaction; outline: as §3
[51] = species on record: Cavia porcellus; test: Tested for effect on guinea pigs sensitized with (R)5-Methyl-3 -methylene-dihydro-furan-2-one and number of animals showing erythema covering the part of the test area; outline: as §1
[52] = species on record: Cavia porcellus; test: Tested for effect on guinea pigs sensitized with (R)5-Methyl-3 -methylene-dihydro-furan-2-one and number of animals showing erythema covering the whole test area; outline: as §1
[53] = species on record: Cavia porcellus; test: Tested for effect on guinea pigs sensitized with (S)5-Methyl-3 -methylene-dihydro-furan-2-one and number of animals showing erythema covering the whole test area; outline: as §2
[54] = species on record: Cavia porcellus; test: Tested for effect on guinea pigs sensitized with (S)5-Methyl-3- methylene-dihydro-furan-2-one and number of animals showing erythema covering the whole test area; outline: as §2
[55] = species on record: Cavia porcellus; test: Tested for effect on guinea pigs sensitized with (S)5-Methyl-3- methylene-dihydro-furan-2-one and number of animals showing no reaction; outline: as §2

Structure (SMILES): C=C1C[C@@H](C)OC1=O
- No. of sensitive animals [1]: 8
- No. of sensitive animals [2]: 8
- No. of sensitive animals [3]: 8
- av [4]: 1.3
- av [5]: 0.8
- av [6]: 1.7
- Skin tests intensity [7]: 3
- Skin tests intensity [8]: 1
- Skin tests intensity [9]: 4
- Skin tests intensity [10]: 0
- Skin tests intensity [11]: 0
- Skin tests intensity [12]: 3
- Skin tests intensity [13]: 5
- Skin tests intensity [14]: 6
- Skin tests intensity [15]: 1
- Skin tests intensity [16]: 1
- Skin tests intensity [17]: 0
- Skin tests intensity [18]: 0

Structure (SMILES): C=C1C[C@H](C)OC1=O
- No. of sensitive animals [19]: 5
- No. of sensitive animals [20]: 8
- av [21]: 0.4
- No. of sensitive animals [22]: 8
- av [23]: 0.9
- av [24]: 1.8
- Skin tests intensity [25]: 0
- Skin tests intensity [26]: 0
- Skin tests intensity [27]: 3
- Skin tests intensity [28]: 2
- Skin tests intensity [29]: 3
- Skin tests intensity [30]: 0
- Skin tests intensity [31]: 1
- Skin tests intensity [32]: 0
- Skin tests intensity [33]: 7
- Skin tests intensity [34]: 6
- Skin tests intensity [35]: 0
- Skin tests intensity [36]: 2

Structure (SMILES): C=C1CC(C)OC1=O (stereo not given)
- No. of sensitive animals [37]: 8
- No. of sensitive animals [38]: 6
- No. of sensitive animals [39]: 8
- No. of sensitive animals [40]: 8
- av [41]: 1.8 and 1.5
- av [42]: 1.8 and 0.7
- av [43]: 1.9 and 0.9
- No. of sensitive animals [44]: 8
- Skin tests intensity [45]: 1
- Skin tests intensity [46]: 5
- Skin tests intensity [47]: 6 and 4
- Skin tests intensity [48]: 0
- Skin tests intensity [49]: 2 and 4
- Skin tests intensity [50]: 0
- Skin tests intensity [51]: 0
- Skin tests intensity [52]: 2
- Skin tests intensity [53]: 1
- Skin tests intensity [54]: 7
- Skin tests intensity [55]: 0
